High-throughput results as filed in PubChem.
An excerpt weighted towards active compounds, which were near 2.5% of everything screened.
PglD inh = C. jejuni PglD acetyltransferase inhibitors, primary screen, biochemical, DTNB colorimetric, single point; UDP-N-acetylbacillosamine N-acetyltransferase PglD (Campylobacter jejuni); purified PglD enzyme, DTNB colorimetric CoA detection; inhibition, % at 12.5 µM; 0.098% of 360,000 active; in the data active = inhibition above about 16%, passing the limit was not always enough
E-selectin induc = E-selectin induction in HUVECs, primary screen, imaging, HUVEC, immunofluorescence imaging, single point; P16581; normalized: neutral wells 0, TNF-alpha wells 100; activation, % at 7.58 µM; 0.37% of 260,000 active;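 active = mean E-selectin-positive cell signal at least 10% of the positive control, reached in at least 60% of replicates, without over 20% cell loss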
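Material: HUVEC primary endothelial cells; Amount: 3,000 cells per well; Dosing: single concentration; Medium: EGM-2 growth medium on 0.1% gelatin-coated wells; Read-out basis: percent E-selectin-positive cells; Signal: immunofluorescence imaging; Control set: TNF-alpha, DMSO.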
SIRT5 block = SIRT5 desuccinylase inhibitors, primary screen, biochemical, fluorescence imaging, single point, set 5; 1.1% of 330,000 active; NAD-dependent protein deacylase sirtuin-5, mitochondrial (Homo sapiens), Q9NXA8; AID 652115, 2013; inhibition, % at 15 µM; Purified SirT5, succinyl-peptide AMC, trypsin-coupled fluorescence; in the data active = inhibition above about 15%
ERAP1 inh = human ERAP1 aminopeptidase inhibitors, primary screen, biochemical, single point, plate reader; Endoplasmic reticulum aminopeptidase 1 (Homo sapiens), Q9NZ08; recombinant ERAP1, Leu-AMC fluorescence, 60 min; inhibition, % at 10.7 µM; 0.15% of 340,000 active; AID 652197, 2013;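 active = mean replicate inhibition of at least 30%, or all replicates individually reaching that 30% level; inactive = mean below 30% and not every replicate reaching it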;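 note: 0% = neutral control wells and 100% = L-leucinethiol positive control wells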
DENV2 CPE = inhibitors of DENV2 cytopathic effect, primary screen, cell-based, plate reader, single concentration; CPE inhibition, % at 9.99 µM; 1.7% of 350,000 active; AID 651640, 2012; DENV2-infected cells, cytopathic effect rescue; in the data active = CPE inhibition above about 20%, passing the limit was not always enough; tested in BHK-21 cells;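 note: 0% = median of neutral control wells and 100% = median of positive control wells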
* = called active by the depositor.

For CCCC#Cc1cnc2c(c1)C(=O)N([C@H](C)CO)C[C@@H](C)[C@@H](CN(C)C(=O)c1cnccn1)O2 the results were PglD inh 0, E-selectin induc 0, SIRT5 block 4, ERAP1 inh 0 and DENV2 CPE -9.
CCOC(=O)[C@H]1[C@H]2COc3ccc(Cl)cc3[C@@H]2N2C(=O)c3ccc(Cl)cc3NC(=O)[C@@]12C was read as PglD inh 3, E-selectin induc 0, SIRT5 block -4, ERAP1 inh -6 and DENV2 CPE 52*.
`N/C(COc1ccc(Cl)cc1Cl)=N\O` gave E-selectin induc 0, SIRT5 block 0, ERAP1 inh 4 and DENV2 CPE 2.
CO[C@H]1CN(C)C(=O)c2ccc(NC(=O)c3ccno3)cc2OC[C@H](C)NC[C@H]1C was read as E-selectin induc 0.
For CCN(CC)S(=O)(=O)c1ccc(NC(=O)COC(=O)c2cnc(C)cn2)cc1 the results were PglD inh -1, E-selectin induc 2, SIRT5 block -6, ERAP1 inh -4 and DENV2 CPE 11.
Screening CCOC(=O)[C@@H]1[C@H]2COc3cc(OC)ccc3[C@@H]2N2C(=O)N(c3cccc(C)c3)C(=O)[C@]12C returned PglD inh 2, E-selectin induc 0, ERAP1 inh 1 and DENV2 CPE -15.
For CC(=O)N1CC[C@@H]2[C@@H](CO)Nc3ccc(C#Cc4cccnc4)cc3[C@@H]21 the results were PglD inh 7, E-selectin induc 1, SIRT5 block 7, ERAP1 inh 2 and DENV2 CPE 9.
For CC(=O)NC(CC(=O)NCCOc1ccccc1F)c1ccccc1 (stereo not drawn) the results were PglD inh -6, SIRT5 block -5, ERAP1 inh 36* and DENV2 CPE 3.
Screening COC(=O)c1c(NC(=O)CC2Sc3ccc(C(F)(F)F)cc3NC2=O)sc(C)c1C (stereo not drawn) returned ERAP1 inh 3 and DENV2 CPE 25*.
COc1cccc(NC(=O)CN(C)C(C)C(=O)Nc2ccc(S(=O)(=O)N3CCOCC3)cc2)c1 (stereo not drawn) was read as PglD inh 10, SIRT5 block -1, ERAP1 inh 1 and DENV2 CPE 12.
CC(C)CNC(=O)C1(C)CCCCCN1C(=O)c1csnn1 (stereo not drawn) was read as PglD inh -5, E-selectin induc 0, ERAP1 inh 10 and DENV2 CPE 113*.
`C[C@@H]1CN([C@H](C)CO)C(=O)c2cc(NC(=O)Nc3ccc(C(F)(F)F)cc3)ccc2O[C@@H](C)CCCCO[C@@H]1CN(C)C(=O)Cc1ccccc1` gave PglD inh 1, E-selectin induc 1, SIRT5 block 0, ERAP1 inh -1 and DENV2 CPE 82*.
`Cc1noc(C)c1NC(=O)Nc1ccc2c(c1)C(=O)N([C@H](C)CO)C[C@H](C)[C@H](CN(C)Cc1ccc(Cl)c(Cl)c1)OCCCC[C@@H](C)O2` gave PglD inh -2, E-selectin induc 0, SIRT5 block 4, ERAP1 inh -2 and DENV2 CPE 35*.
Screening CC(=O)NCCC(=O)Nc1cc(S(=O)(=O)N2CCCCC2)ccc1N1CCN(C)CC1 returned PglD inh -3, E-selectin induc 0, SIRT5 block -3, ERAP1 inh 1 and DENV2 CPE 31*.
CCN1CCN(C(C(=O)NC2CCCCC2)C2CC2)CC1 (stereo not drawn) was read as PglD inh 2, E-selectin induc 0, SIRT5 block -5, ERAP1 inh -1 and DENV2 CPE -14.
For C[C@@H]1CN([C@H](C)CO)C(=O)CCCn2cc(nn2)CO[C@H]1CN(C)Cc1ccc2cccnc2c1 the results were PglD inh -5, E-selectin induc 0, SIRT5 block -2, ERAP1 inh 1 and DENV2 CPE 9.
Screening Cc1noc(C)c1NC(=O)Nc1ccc2c(c1)CC(=O)N([C@H](C)CO)C[C@H](C)[C@H](CN(C)S(=O)(=O)c1ccccc1)O2 returned PglD inh 0, E-selectin induc 47*, SIRT5 block 1, ERAP1 inh 4 and DENV2 CPE -4.
For CC(=O)N1c2ccc(S(=O)(=O)N3CCC(C(=O)N4CCCC(C)C4)CC3)cc2CC1C (stereo not drawn) the results were PglD inh 5, SIRT5 block 0, ERAP1 inh -1 and DENV2 CPE 11.
